Where only a bound is given, the exact number is not on record here.

The values that follow come from ChEMBL document CHEMBL1134532, “Reversible carnitine palmitoyltransferase inhibitors with broad chemical diversity as potential antidiabetic agents” (J Med Chem, 2001).

Test [1] addresses T1, Carnitine O-palmitoyltransferase 1, muscle isoform (Rattus norvegicus, UniProt Q63704).
T1 sequence (Q63704 whole entry): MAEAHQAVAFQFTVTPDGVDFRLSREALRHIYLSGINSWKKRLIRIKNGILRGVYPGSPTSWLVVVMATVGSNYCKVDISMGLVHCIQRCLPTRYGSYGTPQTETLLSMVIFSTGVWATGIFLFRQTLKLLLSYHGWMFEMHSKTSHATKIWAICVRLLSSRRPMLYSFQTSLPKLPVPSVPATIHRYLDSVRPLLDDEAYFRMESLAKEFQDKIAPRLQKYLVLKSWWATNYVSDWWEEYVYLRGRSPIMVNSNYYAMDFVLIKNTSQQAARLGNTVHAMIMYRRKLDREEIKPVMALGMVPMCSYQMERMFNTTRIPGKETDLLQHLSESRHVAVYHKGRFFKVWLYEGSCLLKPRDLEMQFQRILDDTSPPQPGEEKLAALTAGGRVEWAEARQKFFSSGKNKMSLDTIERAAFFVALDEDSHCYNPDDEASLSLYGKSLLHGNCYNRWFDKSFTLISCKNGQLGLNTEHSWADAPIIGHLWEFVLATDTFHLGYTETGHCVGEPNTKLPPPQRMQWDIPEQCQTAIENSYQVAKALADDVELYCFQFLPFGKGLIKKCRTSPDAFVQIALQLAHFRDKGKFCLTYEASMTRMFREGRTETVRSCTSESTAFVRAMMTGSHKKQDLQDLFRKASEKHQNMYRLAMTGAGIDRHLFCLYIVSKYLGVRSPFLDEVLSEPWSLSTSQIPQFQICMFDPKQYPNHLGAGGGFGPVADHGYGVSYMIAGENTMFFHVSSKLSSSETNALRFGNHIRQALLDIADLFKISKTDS
Put plainly: Inhibitory activity against rat heart mitochondrial carnitine palmitoyltransferase 1b using [14C]palmitoyl-CoA as radioligand. In short, it runs like this: (§1)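 Performed on intact rat mitochondria: liver for L-CPT I, heart for M-CPT I. IC50 in µM calculated from the inhibition curve. Values are means of two determinations in triplicate, with variation between experiments under 8%.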

Test [2] has as its target T2, Carnitine O-palmitoyltransferase 1, liver isoform (Rattus norvegicus, UniProt P32198).
T2 sequence (P32198 whole entry): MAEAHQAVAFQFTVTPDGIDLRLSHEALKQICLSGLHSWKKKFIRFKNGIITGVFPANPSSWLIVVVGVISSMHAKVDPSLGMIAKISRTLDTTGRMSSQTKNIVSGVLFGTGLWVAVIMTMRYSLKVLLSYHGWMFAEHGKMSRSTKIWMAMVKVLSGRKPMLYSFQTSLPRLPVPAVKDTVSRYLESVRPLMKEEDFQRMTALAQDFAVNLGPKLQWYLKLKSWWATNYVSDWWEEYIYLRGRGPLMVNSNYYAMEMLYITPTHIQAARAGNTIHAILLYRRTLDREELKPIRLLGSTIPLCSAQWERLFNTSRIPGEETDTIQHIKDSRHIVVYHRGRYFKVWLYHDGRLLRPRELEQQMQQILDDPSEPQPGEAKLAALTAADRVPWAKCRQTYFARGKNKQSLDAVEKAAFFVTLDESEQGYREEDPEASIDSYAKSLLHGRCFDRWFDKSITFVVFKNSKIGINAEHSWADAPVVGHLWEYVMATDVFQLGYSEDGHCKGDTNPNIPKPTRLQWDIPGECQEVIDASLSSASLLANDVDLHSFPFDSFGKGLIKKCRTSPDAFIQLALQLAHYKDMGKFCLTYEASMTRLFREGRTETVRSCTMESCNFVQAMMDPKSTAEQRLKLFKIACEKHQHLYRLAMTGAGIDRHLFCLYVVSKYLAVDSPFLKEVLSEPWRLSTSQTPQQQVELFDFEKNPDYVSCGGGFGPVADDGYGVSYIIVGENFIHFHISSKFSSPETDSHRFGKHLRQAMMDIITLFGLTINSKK
Put plainly: Inhibition of rat liver mitochondrial carnitine palmitoyltransferase 1 using [14C]palmitoyl-CoA radioligand. The method in brief:
as §1

For the compound `CCCCCCCCCCCNS(=O)(=O)N[C@@H](CC(=O)[O-])C[N+](C)(C)C`, the IC50 in test [1] was over 10 µM; in test [2], 6 µM. The corresponding values for `CCCCCCCCCCCCS(=O)(=O)N[C@H](CC(=O)[O-])C[N+](C)(C)C` are 3.4 µM and 0.7 µM. In the same order, the values of `CCCCCCCCCCCNS(=O)(=O)N[C@H](CC(=O)[O-])C[N+](C)(C)C` are 5.8 µM and 0.8 µM. On to `CCCCCCCCCCCCS(=O)(=O)N[C@@H](CC(=O)[O-])C[N+](C)(C)C`, for which the IC50 in test [1] is over 10 µM; in test [2], 6 µM. Compound `CCCCCCCCCNC(=O)OC(C[n+]1ccccc1)CP(=O)(O)O` (centres undefined) gave a half-inhibitory concentration (IC50) in test [2] of over 300 µM. On the same count and under the same terms, under `CCCCCCCCCNC(=O)OC(CC(=O)[O-])C[P+](C)(C)C` (centres undefined) stands over 300 µM; under `CCCCCCCCCCCCCCOC(=O)OC(CC(=O)[O-])C[N+]12CCC(CC1)CC2` (centres undefined), over 300 µM; under `CCCCCCCCCCCCCCNC(CC(=O)[O-])C[N+](C)(C)C` (centres undefined), 230 µM. On the same count and under the same terms, to `CCCCCCCCCOC(=O)OC(CC(=O)O)C[N+](C)(C)C` (centres undefined) belongs over 300 µM; to `CCCCCCCCCCCCCCOC(CC(=O)[O-])C[N+](C)(C)C` (centres undefined), 47 µM; to `CCCCCCCCCNC(=O)OC(CC(=O)[O-])C[N+](C)(C)C` (centres undefined), over 300 µM. In test [2], `CCCCCCCCNC(CC(=O)[O-])C[N+](C)(C)C` (centres undefined) came in with an IC50 of over 300 µM. In test [2], `CCCCCCCCCCCCCCOC(=O)OC(C[N+]12CCC(CC1)CC2)CP(=O)([O-])O` (centres undefined) showed an IC50 of over 300 µM. The same measure, in the same setting: under `CCCCCCCCCCCCCCOC(Cc1nn[n-]n1)C[N+](C)(C)C` (centres undefined) stands over 300 µM. In the case of `CCCCCCCCCNS(=O)(=O)NC(CC(=O)[O-])C[N+](C)(C)C` (centres undefined), the concentration for half-maximal inhibition (IC50) in test [1] came out at 3.8 µM; in test [2] it was 2.3 µM. In the same order, the values of `CCCCCCCCCNC(=O)NC(CC(=O)[O-])C[N+](C)(C)C` (centres undefined) are 83.2 µM and 19.5 µM. In the same order, the values of `CCCCCCCCOC(=O)NC(CC(=O)[O-])C[N+](C)(C)C` (centres undefined) are 211 µM and 22.3 µM. Turning to `CCCCCCCCOC(CC(=O)[O-])C[N+](C)(C)C` (centres undefined), the IC50 in test [2] is over 300 µM.

Regarding `CCCCCCCCCNC(=S)NC(CC(=O)[O-])C[N+](C)(C)C` (centres undefined), in test [2], the IC50 came to 122 µM.

For `CCCCCCCCCCS(=O)(=O)NC(CC(=O)[O-])C[N+](C)(C)C` (centres undefined), the IC50 in test [1] came out at 2.3 µM; in test [2] it was 1.6 µM.

In the case of `CCCCCCCCCNC(=O)OC(C[N+](C)(C)C)CP(=O)([O-])O` (centres undefined), the IC50 in test [2] was over 300 µM.

For orientation: IC50 means the midpoint of a concentration-inhibition curve.
